Data as given in ChEMBL document CHEMBL4842372, “Discovery of ARD-2585 as an Exceptionally Potent and Orally Active PROTAC Degrader of Androgen Receptor for the Treatment of Advanced Prostate Cancer” (J Med Chem, 2021).
Activity calls are given as the source filed them. The calls are words filed in the database; no cut-off is given here.

Key:
VCaP [1] = experiment: Growth inhibition of human VCaP cells assessed as cell viability by WST-8 assay; assay type: functional, cell-based
[2] = biological target: Protein cereblon/Androgen receptor (Homo sapiens, UniProt P10275+Q96SW2); experiment: Protac activity at CRBN/AR in human VCaP cells assessed as AR degradation after 24 hrs by Western blot analysis; assay type: cell-based
Protein cereblon/Androgen receptor (Homo sapiens, UniProt P10275+Q96SW2), sequence (P10275 whole entry): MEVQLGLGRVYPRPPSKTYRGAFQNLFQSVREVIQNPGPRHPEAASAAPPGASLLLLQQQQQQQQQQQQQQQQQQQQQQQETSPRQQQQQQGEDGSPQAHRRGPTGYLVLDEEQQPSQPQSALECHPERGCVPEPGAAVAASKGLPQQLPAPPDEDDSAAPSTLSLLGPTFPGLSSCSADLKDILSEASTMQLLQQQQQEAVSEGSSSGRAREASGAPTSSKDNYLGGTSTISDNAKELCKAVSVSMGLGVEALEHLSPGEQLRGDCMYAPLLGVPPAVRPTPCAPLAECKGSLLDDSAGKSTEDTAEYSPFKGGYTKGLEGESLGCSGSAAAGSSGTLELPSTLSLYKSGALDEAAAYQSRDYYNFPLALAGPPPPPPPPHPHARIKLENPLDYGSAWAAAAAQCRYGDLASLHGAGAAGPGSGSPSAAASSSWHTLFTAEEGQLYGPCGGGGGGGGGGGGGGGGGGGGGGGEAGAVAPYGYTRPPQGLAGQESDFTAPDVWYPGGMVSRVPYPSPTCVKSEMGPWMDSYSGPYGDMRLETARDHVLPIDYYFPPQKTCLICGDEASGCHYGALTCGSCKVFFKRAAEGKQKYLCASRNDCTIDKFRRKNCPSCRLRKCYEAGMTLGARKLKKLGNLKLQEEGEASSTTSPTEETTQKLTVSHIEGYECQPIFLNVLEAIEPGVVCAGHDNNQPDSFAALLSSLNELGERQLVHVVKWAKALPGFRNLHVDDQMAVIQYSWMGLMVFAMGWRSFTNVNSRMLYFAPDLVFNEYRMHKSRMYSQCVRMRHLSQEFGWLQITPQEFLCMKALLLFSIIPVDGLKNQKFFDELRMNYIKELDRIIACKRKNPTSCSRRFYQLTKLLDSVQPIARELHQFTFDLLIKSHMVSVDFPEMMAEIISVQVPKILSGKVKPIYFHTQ
Protein cereblon/Androgen receptor (Homo sapiens, UniProt P10275+Q96SW2), sequence (Q96SW2 whole entry): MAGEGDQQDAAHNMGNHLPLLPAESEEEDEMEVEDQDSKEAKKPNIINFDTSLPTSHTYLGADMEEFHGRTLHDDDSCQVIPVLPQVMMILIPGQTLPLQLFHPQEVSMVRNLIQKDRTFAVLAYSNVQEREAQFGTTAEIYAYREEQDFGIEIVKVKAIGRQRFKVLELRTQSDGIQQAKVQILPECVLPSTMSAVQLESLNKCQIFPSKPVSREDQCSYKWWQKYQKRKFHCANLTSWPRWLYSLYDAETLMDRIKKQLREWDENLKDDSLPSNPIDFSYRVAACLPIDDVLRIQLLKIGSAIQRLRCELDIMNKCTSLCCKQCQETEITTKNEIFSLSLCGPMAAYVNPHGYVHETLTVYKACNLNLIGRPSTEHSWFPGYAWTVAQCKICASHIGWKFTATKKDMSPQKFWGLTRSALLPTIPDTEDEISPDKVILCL

[3] = Oral bioavailability in SCID mouse at 3 mg/kg by LC-MS/MS analysis; assay type: ADME, organism-based; conditions: in vivo
LNCaP = experiment: Growth inhibition of human LNCaP cells carrying AR T878A mutant assessed as cell viability by WST-8 assay; assay type: functional, cell-based
[4] = biological target: Protein cereblon/Androgen receptor (Homo sapiens, UniProt P10275+Q96SW2, T878A); conditions: lncap
Protein cereblon/Androgen receptor (Homo sapiens, UniProt P10275+Q96SW2, T878A), sequence (P10275 whole entry T878A, stated change not applied): as the sequence (P10275 whole entry) above, with T878A counted along it
Protein cereblon/Androgen receptor (Homo sapiens, UniProt P10275+Q96SW2, T878A), sequence (Q96SW2 whole entry, stated change not applied): as the sequence (Q96SW2 whole entry) above

[5] = Volume of distribution at steady state in SCID mouse at 1 mg/kg, iv by LC-MS/MS analysis; assay type: ADME, organism-based; conditions: in vivo, read-out: Vdss
In short: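 Male mice were used, three sacrificed per time-point, with 300 μL blood collected and plasma stored at −80 °C. Drug was quantified by a validated LC–MS/MS method on a C18 column with a 0.1% formic acid water/acetonitrile gradient at 0.4 mL/min. PK parameters were derived by noncompartmental analysis.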

VCaP [6] = experiment: Antitumor activity against human VCaP cells xenografted in CB17:SCID mouse assessed as reduction in AR protein level in tumor at 20 mg/kg, po measured for 6 to 24 hrs by Western blot analysis; assay type: functional, organism-based; conditions: time 6-24 hrs
In short: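 VCaP xenografts in male CB17 SCID mice grown to about 200 mm3; single oral gavage dose of 20 mg/kg in 100% PEG200; tumors collected at 6 and 24 h, RIPA lysates blotted for AR with GAPDH as loading control, band intensity normalised to loading control.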

[7] = Drug distribution in plasma of CB17:SCID mouse xenografted with human VCaP cells at 20 mg/kg, po measured at 6 hrs by LCMS analysis; assay type: ADME, organism-based
In short: (§1)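 Tumor-bearing male CB17 SCID mice (VCaP xenografts) given one 20 mg/kg oral dose in 100% PEG200, three mice per time point; plasma, tumor, liver, kidney, prostate and heart taken at 1, 6 and 24 h; tissues homogenised in water/acetonitrile, protein precipitated with cold acetonitrile, drug quantified by LC–MS/MS; ratios are tissue over plasma level.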

[8] = Drug distribution in plasma of CB17:SCID mouse xenografted with human VCaP cells at 20 mg/kg, po measured at 24 hrs by LCMS analysis; assay type: ADME, organism-based; in short: as §1
[9] = Drug distribution in prostate gland of CB17:SCID mouse xenografted with human VCaP cells at 20 mg/kg, po measured at 6 hrs by LCMS analysis; assay type: ADME, organism-based; conditions: read-out: Drug uptake; in short: as §1
[10] = Drug distribution in prostate gland of CB17:SCID mouse xenografted with human VCaP cells at 20 mg/kg, po measured at 24 hrs by LCMS analysis; assay type: ADME, organism-based; conditions: read-out: Drug uptake; in short: as §1
[11] = Drug distribution in tumor of CB17:SCID mouse xenografted with human VCaP cells at 20 mg/kg, po measured at 6 hrs by LCMS analysis; assay type: ADME, organism-based, Neoplasm; conditions: read-out: Drug uptake; in short: as §1
[12] = Drug distribution in tumor of CB17:SCID mouse xenografted with human VCaP cells at 20 mg/kg, po measured at 24 hrs by LCMS analysis; assay type: ADME, organism-based, Neoplasm; conditions: read-out: Drug uptake; in short: as §1
VCaP [13] = experiment: Antitumor activity against human VCaP cells xenografted in CB17:SCID mouse assessed as reduction in AR protein level in tumor at 10 mg/kg, po for 3 days measured at 3 hrs by Western blot analysis; assay type: functional; conditions: 72 h, time 3 day
In short: (§2)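 Male CB17 SCID mice bearing subcutaneous VCaP tumors (5 × 10^6 cells in Matrigel); dosed by oral gavage in 100% PEG200 at 10 mg/kg daily for 3 days; tumors harvested 3, 6 and 24 h post-dose, lysed in RIPA, Western blot for AR with GAPDH loading control, bands quantified by densitometry relative to loading control.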

VCaP [14] = experiment: Antitumor activity against human VCaP cells xenografted in CB17:SCID mouse assessed as reduction in AR protein level in tumor at 10 mg/kg, po for 3 days measured at 6 hrs by Western blot analysis; assay type: functional; conditions: 72 h, time 3 day; in short: as §2
VCaP [15] = experiment: Antitumor activity against human VCaP cells xenografted in CB17:SCID mouse assessed as reduction in AR protein level in tumor at 10 mg/kg, po for 3 days measured at 24 hrs by Western blot analysis; assay type: functional; conditions: 72 h, time 3 day; in short: as §2

In the case of `N#Cc1ccc(O[C@H]2CC[C@H](NC(=O)c3ccc(N4CCC(N5CCN(c6ccc7c(c6)C(=O)N(C6CCC(=O)NC6=O)C7=O)CC5)CC4)cc3)C2)cc1Cl` (stereo partly drawn), the IC50 (VCaP [1]) is reported as over 1000 nM.

In the case of `N#Cc1ccc(O[C@H]2CC[C@H](NC(=O)c3ccc(NCCCCCCCNc4ccc5c(c4)C(=O)N(C4CCC(=O)NC4=O)C5=O)cc3)CC2)cc1Cl` (stereo partly drawn), the DC50 [2] is reported as 0.7 nM.

In the case of `CN(c1ccc(C#N)c(Cl)c1)[C@H]1CC[C@H](NC(=O)c2ccc(N3CC(CN4CCN(c5ccc6c(c5)C(=O)N(C5CCC(=O)NC5=O)C6=O)CC4)C3)cc2)CC1` (stereo partly drawn), the F [3] is reported as 34%, the IC50 (VCaP [1]) is reported as 4.3 nM and the IC50 (LNCaP) is reported as 11.6 nM. The DC50 [4] was 1.9 nM.

Compound `N#Cc1ccc(O[C@H]2CC[C@H](NC(=O)c3ccc(NCCCCCNc4ccc5c(c4)C(=O)N(C4CCC(=O)NC4=O)C5=O)cc3)CC2)cc1Cl` (stereo partly drawn) has a DC50 [2] of 0.2 nM.

In the case of `N#Cc1ccc(O[C@H]2CC[C@H](NC(=O)c3ccc(NCCCCCCCCCNc4ccc5c(c4)C(=O)N(C4CCC(=O)NC4=O)C5=O)cc3)CC2)cc1Cl` (stereo partly drawn), the DC50 [2] is reported as 3.2 nM.

For `N#Cc1ccc(N[C@H]2CC[C@H](NC(=O)c3ccc(N4CCC(N5CCN(c6ccc7c(c6)C(=O)N(C6CCC(=O)NC6=O)C7=O)CC5)CC4)cc3)CC2)cc1Cl` (stereo partly drawn), the IC50 (VCaP [1]) was 16.6 nM.

`N#Cc1ccc(O[C@H]2CC[C@H](NC(=O)c3ccc(NCCCCNc4ccc5c(c4)C(=O)N(C4CCC(=O)NC4=O)C5=O)cc3)CC2)cc1Cl` (stereo partly drawn) gave a DC50 [2] of 1.1 nM.

`CC1(C)C(=O)N(c2ccc(C#N)c(C(F)(F)F)c2)C(=S)N1c1ccc(C(=O)N2CCN(C3CCN(c4ccc5c(c4)C(=O)N(C4CCC(=O)NC4=O)C5=O)CC3)CC2)c(F)c1` (stereo not drawn) gave an IC50 (VCaP [1]) of over 1000 nM.

`N#Cc1ncc(N2C(=O)C3(CCC3)N(c3ccc(C(=O)N4CCN(C5CCN(c6ccc7c(c6)C(=O)N(C6CCC(=O)NC6=O)C7=O)CC5)CC4)c(F)c3)C2=S)cc1C(F)(F)F` (stereo not drawn) showed an IC50 (VCaP [1]) of over 1000 nM.

`N#Cc1ccc(O[C@H]2CC[C@H](NC(=O)c3ccc(NCCCCCCCCNc4ccc5c(c4)C(=O)N(C4CCC(=O)NC4=O)C5=O)cc3)CC2)cc1Cl` (stereo partly drawn) gave a DC50 [2] of 1.5 nM.

`CN(c1ccc(C#N)c(Cl)c1)[C@H]1CC[C@H](NC(=O)c2ccc(N3CCN(C4CCN(c5ccc6c(c5)C(=O)N(C5CCC(=O)NC5=O)C6=O)CC4)CC3)cc2)CC1` (stereo partly drawn) showed a Vd [5] of 2.6 L/kg, an F [3] of 29% and an IC50 (VCaP [1]) of 0.8 nM. For the same compound, the IC50 (LNCaP) was 22.3 nM, the inhibition (VCaP [6]) was “Active” and the concentration at 6 h [7] was 37 ng/mL. The concentration at 24 h [8] was 38 ng/mL, the concentration at 6 h [9] was 58 ng/g and the concentration at 24 h [10] was 83 ng/g. For the same compound, the concentration at 6 h [11] was 120 ng/g, the concentration at 24 h [12] was 176 ng/g and the inhibition in vivo at 10 mg/kg (VCaP [13]) was 74%. For the same compound, the inhibition in vivo at 10 mg/kg (VCaP [14]) was 70%, the inhibition in vivo at 10 mg/kg (VCaP [15]) was 20% and the DC50 [4] was 0.4 nM.

For `N#Cc1ccc(O[C@H]2CC[C@H](NC(=O)c3ccc(N4CCN(CC5CCN(c6ccc7c(c6)C(=O)N(C6CCC(=O)NC6=O)C7=O)CC5)CC4)cc3)CC2)cc1Cl` (stereo partly drawn), the IC50 (VCaP [1]) was 2.7 nM.

`N#Cc1ccc(O[C@H]2CC[C@H](NC(=O)c3ccc(N4CCN(C5CN(c6ccc7c(c6)C(=O)N(C6CCC(=O)NC6=O)C7=O)C5)CC4)cc3)CC2)cc1Cl` (stereo partly drawn) gave a DC50 [2] of 0.1 nM.

With `N#Cc1ccc(O[C@H]2CC[C@H](NC(=O)c3ccc(N4CCN(CC5CN(c6ccc7c(c6)C(=O)N(C6CCC(=O)NC6=O)C7=O)C5)CC4)cc3)CC2)cc1Cl` (stereo partly drawn) the DC50 [2] was 0.3 nM and the IC50 (VCaP [1]) was 6.7 nM.

With `N#Cc1ccc(O[C@@H]2CCCN(C(=O)c3ccc(N4CCC(N5CCN(c6ccc7c(c6)C(=O)N(C6CCC(=O)NC6=O)C7=O)CC5)CC4)cc3)CC2)cc1Cl` (stereo partly drawn) the IC50 (VCaP [1]) was over 1000 nM.
